Measured values pooled from the literature.
Lines come from different studies, so protocols differ.
Target: STE20-like serine/threonine-protein kinase (SLK, Homo sapiens, UniProt Q9H2G2)

Structure (SMILES)	test	setting	remaining binding
O=C(NCCCN1CCOCC1)c1ccc(Nc2nccc(-c3cc4ccccc4s3)n2)cc1	binding, competition with immobilised ligand	1 µM	38%
N[C@@H]1CCN(c2nccc(-c3cnn4ncccc34)n2)C1	binding	1 µM	83%
CC(=O)N1CCC(c2ccc(C(=O)NC3=NCCN3)cc2C(F)(F)F)CC1	cell-free assay, competition with immobilised ligand	1 µM	94%
O=C(NCCCN1CCOCC1)c1ccc(Nc2ncc(Cl)c(-c3ccc(Cl)s3)n2)cc1	binding, competition with immobilised ligand	1 µM	8%
O=C(NS(=O)(=O)c1ccc(NCC2CCOCC2)c([N+](=O)[O-])c1)c1ccc(N2CCN(Cc3ccc(C(F)(F)F)cc3-c3ccc(Cl)cc3)CC2)cc1Oc1cnc2[nH]ccc2c1	cell-free assay, competition with immobilised ligand	1 µM	100%
COc1ncc2cc3ccccc3nc2c1C#N	cell-free assay, competition with immobilised ligand	5 µM	89%
O=C(NCC1CCOCC1)c1n[nH]cc1NC(=O)c1c(F)cccc1F	binding, competition with immobilised ligand	1 µM	99%
C[C@@H]1CN(c2cc(-c3n[nH]c4ccc(OC5(C)CC5)cc34)ncn2)C[C@H](C)O1	cell-free assay, competition with immobilised ligand	0.1 µM	98%
CN(C)c1nccc(-c2cnn3ncccc23)n1	binding	1 µM	100%
COc1cnc(Nc2cccc(S(N)(=O)=O)c2)nc1N1CCN(c2ccccc2)CC1	binding, competition with immobilised ligand	1 µM	99%
CCN1CCN(Cc2ccc(C(=O)Nc3ccc(C)c(Oc4ccc5c(c4)CC(=O)N5)c3)cc2C(F)(F)F)CC1	binding, competition with immobilised ligand	1 µM	76%
Cc1nc(Cc2cccc(C(F)(F)F)c2)sc1-c1ccc(C(N)=O)nc1	cell-free assay, competition with immobilised ligand	1 µM	100%
C[C@H]1CCN(c2nccc(-c3cnn4ncccc34)n2)C1	binding	1 µM	96%
CN([C@@H]1CCc2c(CC(=O)O)c3cc(S(C)(=O)=O)ccc3n2C1)S(=O)(=O)c1ccc(F)cc1	cell-free assay, competition with immobilised ligand	1 µM	100%
O=C(c1ccc(Nc2nccc(-c3cc4ccccc4s3)n2)cc1)N1CCC(N2CCCC2)CC1	binding, competition with immobilised ligand	1 µM	13%
CN(CCCC(F)(F)F)c1nccc(-c2cnn3ncccc23)n1	binding	1 µM	85%
c1ccc(N2CCN(Cc3nc4ccccc4[nH]3)CC2)nc1	binding, competition with immobilised ligand	1 µM	93%
Cc1cnn2ncc(-c3ccnc(N(C)C)n3)c2c1	binding	1 µM	100%
C[C@@H](c1ccc(-n2cnc3c(N)ncnc32)cc1)N1CCc2nn(C)c(Cc3ccccc3)c2C1=O	binding, competition with immobilised ligand	0.1 µM	100%
CN(C)c1nccc(-c2cnc3ncccn23)n1	binding	1 µM	100%
FC(F)(F)Oc1cccc(-c2cnc3ccc(-c4ccncc4)nn23)c1	binding, competition with immobilised ligand	5 µM	7.8%
